Laboratory results taken from ChEMBL document CHEMBL1156166, “Structural development studies of anti-hepatitis C virus agents with a phenanthridinone skeleton” (Bioorg Med Chem, 2010).
Activity calls are given as the source filed them. The calls are words filed in the database; no cut-off is given here.

Tests used:
[1] = Cytotoxicity against human NNC2 cells assessed as decrease in GAPDH RNA level after 3 days by RT-PCR; format: cell-based; settings: for CC50 at 72 h: NNC2 cells; for CC50: nnc2, 72 h
Summary of the method: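 NNC #2 cells carrying full-genomic HCV RNA replicons were grown in high-glucose DMEM with 10% FBS and 1 mg/mL G418. Cells were seeded at 5 × 10⁴ cells/mL and cultured 24 h at 37 °C. Medium was then replaced with DMEM/10% FBS containing graded compound concentrations for 3 days. HCV RNA and GAPDH RNA were quantified by real-time RT-PCR. EC50 and CC50 are the concentrations lowering each RNA to 50% of control.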

Hepatitis C virus [2] = experiment: Antiviral activity against HCV in human NNC2 cells assessed as inhibition of viral RNA replication after 3 days by RT-PCR analysis
[3] = Cytotoxicity against human NNC2 cells assessed as decrease in GAPDH RNA level at 10 uM after 3 days by RT-PCR; format: cell-based; settings: for cytotoxicity at 72 h, 10 µM: NNC2 cells, read-out: INH; for inhibition (INH): nnc2, 72 h, 10 µM
Hepatitis C virus [4] = experiment: Antiviral activity against HCV in human NNC2 cells assessed as inhibition of viral RNA replication at 10 uM after 3 days by RT-PCR analysis; settings: Hepacivirus hominis
Hepatitis C virus [5] = experiment: Antiviral activity against HCV in human NNC2 cells assessed as inhibition of viral RNA replication at 10 uM after […] by RT-PCR analysis; format: functional, Hepacivirus hominis
[6] = Selectivity index, CC50 for human NNC2 cells to IC50 for Hepatitis C virus; format: functional
[7] = Hepatitis C virus, NNC2, 3 days, read-out: EC50

SMILES	EC50 (Hepatitis C virus [2]; [7]) [µM]	CC50 at 72 h [1] [µM]	further results
CCCCn1c(=O)c2cccc(C)c2c2ccccc21	–	–	cytotoxicity at 72 h, 10 µM [3]: 94.9%; inhibition (Hepatitis C virus [4]): inactive
CCCCCCCCCn1c(=O)c2ccccc2c2cc(C(O)(C(F)(F)F)C(F)(F)F)ccc21	8.3	10.2	–
CCCCn1c(=O)c2ccc(C)cc2c2ccccc21	–	–	inhibition (INH) [3]: Not Active; inhibition (Hepatitis C virus [4]): inactive
CCCCn1c(=O)c2ccc3ccccc3c2c2ccccc21	> 31.4	31.4	–
CCCCn1c(=O)c2ccccc2c2ccc3ccccc3c21	19.5	24.3	–
CCCCn1c(=O)c2cc(C)ccc2c2ccccc21	–	–	inhibition at 10 µM (Hepatitis C virus [5]): 87%; cytotoxicity at 72 h, 10 µM [3]: 88.8%
CCCCn1c(=O)c2ccccc2c2ccc(C)cc21	–	–	cytotoxicity at 72 h, 10 µM [3]: 70.7%; inhibition (Hepatitis C virus [4]): inactive
CCCCn1c(=O)c2ccccc2c2cccc(C)c21	–	–	inhibition (INH) [3]: Not Active; inhibition (Hepatitis C virus [4]): inactive
CCCCn1c(=O)c2ccccc2c2cc(C(C)O)ccc21 (stereo not given)	21.8	51.4	–
CCCCn1c(=O)c2ccccc2c2cc3c(cc21)C(C)(C)CCC3(C)C	18.7	27.3	–
CCCCn1c(=O)c2c(C)cccc2c2ccccc21	–	–	inhibition (INH) [3]: Not Active; inhibition (Hepatitis C virus [4]): inactive
CC1(C)CCC(C)(C)c2cc3c(cc21)c1ccccc1c(=O)n3Cc1ccccc1	21.2	31.8	–
CCCCn1c(=O)c2cc3c(cc2c2ccccc21)C(C)(C)CCC3(C)C	–	–	CC50 [1]: Not Active; EC50 (Hepatitis C virus [2]; nnc2): Not Active
O=c1c2ccccc2c2cc(C(O)(C(F)(F)F)C(F)(F)F)ccc2n1CC1CCCCC1	6.7	14.4	–
O=c1c2ccccc2c2cc(C(O)(C(F)(F)F)C(F)(F)F)ccc2n1CC(F)(F)F	24.8	30.3	–
CC1(C)CCC(C)(C)c2cc3c(cc21)c1ccccc1c(=O)n3CC1CCCCC1	–	–	CC50 [1]: Not Active; EC50 (Hepatitis C virus [2]; nnc2): Not Active
CCCCn1c(=O)c2ccccc2c2c(C)cccc21	–	–	cytotoxicity at 72 h, 10 µM [3]: 85.2%; inhibition (Hepatitis C virus [4]): inactive
CC1(C)CCC(C)(C)c2cc3c(cc21)[nH]c(=O)c1ccccc13	–	–	CC50 [1]: Not Active; EC50 (Hepatitis C virus [2]; nnc2): Not Active
CCCCn1c(=O)c2ccccc2c2cc(C(C)=O)ccc21	18.7	27.3	–
CCCCn1c(=O)c2ccccc2c2cc(F)ccc21	> 50	> 50	–

Further lines, with some results ahead:

EC50 (Hepatitis C virus [2]; [7]) [µM]	SMILES	CC50 at 72 h [1] [µM]	further results
29.9	CCCCn1c(=O)c2c3ccccc3ccc2c2ccccc21	> 40	–
34.7	CCCCn1c(=O)c2ccccc2c2cc(CC)ccc21	40.5	–
21	CCCCn1c(=O)c2ccccc2c2cc(CCc3ccccc3)ccc21	24.1	–
> 58.3	CCCCn1c(=O)c2ccccc2c2ccccc21	58.3	inhibition (INH) [3]: Not Active; inhibition (Hepatitis C virus [4]): inactive
4.8	CCCCCCn1c(=O)c2ccccc2c2cc(C(O)(C(F)(F)F)C(F)(F)F)ccc21	12.2	–
21.5	CCCCn1c(=O)c2ccccc2c2cc(CO)ccc21	> 50	–
35.8	CCCCn1c(=O)c2ccccc2c2cc(C)ccc21	38.4	inhibition at 10 µM (Hepatitis C virus [5]): 42%; cytotoxicity at 72 h, 10 µM [3]: 98.5%
16.2	CCCCn1c(=O)c2ccccc2c2cc(C(C)C)ccc21	29.7	–
29.1	CCCCn1c(=O)c2ccccc2c2c3ccccc3ccc21	44.5	–
7.7	O=c1c2ccccc2c2cc(C(O)(C(F)(F)F)C(F)(F)F)ccc2n1Cc1ccccc1	18.2	–
10.6	CCCCn1c(=O)c2ccccc2c2cc(C(C)(C)C)ccc21	24.9	–
3.7	CCCCn1c(=O)c2ccccc2c2cc(C(O)(C(F)(F)F)C(F)(F)F)ccc21	12.5	–
> 50	CCCCn1c(=O)c2ccccc2c2cc(C(F)(F)F)ccc21	> 50	–
37.9	CCCCn1c(=O)c2ccccc2c2cc(O)ccc21	43.7	–
11	CCCCn1c(=O)c2cc3ccccc3cc2c2ccccc21	> 40	Selectivity Index [6]: >3.64
3.2	CCCCn1c(=O)c2ccccc2c2cc3ccccc3cc21	6.3	Selectivity Index [6]: 1.97
14.1	CCn1c(=O)c2ccccc2c2cc(C(O)(C(F)(F)F)C(F)(F)F)ccc21	> 40	–
